Data reported in ChEMBL document CHEMBL4028872, “Structure-Activity Relationship, Pharmacological Characterization, and Molecular Modeling of Noncompetitive Inhibitors of the Betaine/γ-Aminobutyric Acid Transporter 1 (BGT1)” (J Med Chem, 2017).

What was measured:
Format in all cases: cell-based
[1] = molecular target: Sodium- and chloride-dependent GABA transporter 1 (Homo sapiens, UniProt P30531)
[2] = molecular target: T1, Sodium- and chloride-dependent betaine transporter (Homo sapiens, UniProt P48065); experiment: Inhibition of human BGT1 expresses in tsA201 cells assessed as reduction in [3H]GABA uptake after 3 mins by scintillation counting method
T1 sequence (P48065 whole entry): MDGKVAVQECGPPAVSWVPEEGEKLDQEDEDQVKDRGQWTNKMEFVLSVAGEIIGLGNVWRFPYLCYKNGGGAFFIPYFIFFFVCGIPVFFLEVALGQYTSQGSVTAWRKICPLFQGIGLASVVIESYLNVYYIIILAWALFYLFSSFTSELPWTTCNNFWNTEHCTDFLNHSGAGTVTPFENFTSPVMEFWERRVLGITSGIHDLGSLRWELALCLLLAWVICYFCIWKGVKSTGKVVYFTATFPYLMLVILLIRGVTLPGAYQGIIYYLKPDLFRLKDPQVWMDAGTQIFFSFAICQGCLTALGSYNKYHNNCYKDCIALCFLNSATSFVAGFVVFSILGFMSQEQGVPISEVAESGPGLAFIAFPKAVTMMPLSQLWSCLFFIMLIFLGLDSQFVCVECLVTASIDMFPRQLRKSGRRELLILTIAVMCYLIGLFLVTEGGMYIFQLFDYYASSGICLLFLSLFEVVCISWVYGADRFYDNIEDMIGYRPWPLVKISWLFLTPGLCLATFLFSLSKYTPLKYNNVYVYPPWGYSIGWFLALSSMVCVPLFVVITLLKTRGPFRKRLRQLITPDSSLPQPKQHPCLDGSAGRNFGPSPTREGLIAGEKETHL
Outline: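 tsA201 cells transiently transfected with wild-type or mutant human BGT1 (PolyFect) were plated about 24 h before assay. Three ice-cold washes followed, then scintillation counting.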

[3] = molecular target: T2, Sodium- and chloride-dependent GABA transporter 2 (Homo sapiens, UniProt Q9NSD5); experiment: Inhibition of human GAT2 expresses in tsA201 cells assessed as reduction in [3H]GABA uptake after 3 mins by scintillation counting method
T2 sequence (Q9NSD5 whole entry): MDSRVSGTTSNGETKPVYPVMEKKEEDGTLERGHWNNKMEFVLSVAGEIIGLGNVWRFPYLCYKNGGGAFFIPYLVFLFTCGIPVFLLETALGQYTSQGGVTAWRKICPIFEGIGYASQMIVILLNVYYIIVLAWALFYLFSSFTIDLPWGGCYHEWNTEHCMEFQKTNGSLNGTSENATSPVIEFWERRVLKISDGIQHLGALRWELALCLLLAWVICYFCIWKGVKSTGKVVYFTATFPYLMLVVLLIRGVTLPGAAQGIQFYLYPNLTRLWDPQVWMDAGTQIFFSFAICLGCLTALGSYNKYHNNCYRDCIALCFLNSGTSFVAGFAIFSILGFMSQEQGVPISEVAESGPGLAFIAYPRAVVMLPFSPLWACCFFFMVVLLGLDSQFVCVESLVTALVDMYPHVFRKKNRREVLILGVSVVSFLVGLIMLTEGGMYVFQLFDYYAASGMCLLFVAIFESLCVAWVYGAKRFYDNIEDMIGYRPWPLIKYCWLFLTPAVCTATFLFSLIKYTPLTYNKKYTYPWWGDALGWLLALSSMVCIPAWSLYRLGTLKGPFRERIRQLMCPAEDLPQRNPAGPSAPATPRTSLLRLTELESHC
Outline: (§1)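 Wild-type human GAT transiently expressed in tsA201 cells via pcDNA5/FRT and PolyFect. Uptake of 30 nM [3H]GABA was run for 3 min at 37 °C in HBSS/20 mM HEPES with 1 mM CaCl2 and 1 mM MgCl2, pH 7.4, across a range of test concentrations. Ice-cold washes were followed by scintillation counting. IC50 was obtained by sigmoidal variable-slope fitting, reported as mean pIC50 ± S.E.M.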

[4] = molecular target: T3, Sodium- and chloride-dependent GABA transporter 3 (Homo sapiens, UniProt P48066); experiment: Inhibition of human GAT3 expresses in tsA201 cells assessed as reduction in [3H]GABA uptake after 3 mins by scintillation counting method
T3 sequence (P48066 whole entry): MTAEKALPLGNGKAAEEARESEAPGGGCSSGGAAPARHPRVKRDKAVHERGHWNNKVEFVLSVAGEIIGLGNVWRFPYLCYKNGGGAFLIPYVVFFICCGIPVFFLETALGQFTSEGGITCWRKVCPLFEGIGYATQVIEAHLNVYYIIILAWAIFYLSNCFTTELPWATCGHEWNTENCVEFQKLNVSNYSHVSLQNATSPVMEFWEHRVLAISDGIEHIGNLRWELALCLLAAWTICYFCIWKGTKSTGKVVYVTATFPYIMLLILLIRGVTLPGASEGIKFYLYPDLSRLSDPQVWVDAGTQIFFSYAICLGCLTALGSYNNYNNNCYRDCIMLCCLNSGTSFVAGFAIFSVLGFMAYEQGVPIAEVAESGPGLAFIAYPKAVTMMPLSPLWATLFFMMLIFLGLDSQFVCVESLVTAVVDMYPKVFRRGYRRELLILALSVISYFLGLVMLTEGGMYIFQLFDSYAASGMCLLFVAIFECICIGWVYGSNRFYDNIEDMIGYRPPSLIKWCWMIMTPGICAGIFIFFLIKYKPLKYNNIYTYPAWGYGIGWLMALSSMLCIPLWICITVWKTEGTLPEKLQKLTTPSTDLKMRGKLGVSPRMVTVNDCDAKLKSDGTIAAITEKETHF
Outline: as §1

Sodium- and chloride-dependent GABA transporter 1, sequence (P30531 whole entry): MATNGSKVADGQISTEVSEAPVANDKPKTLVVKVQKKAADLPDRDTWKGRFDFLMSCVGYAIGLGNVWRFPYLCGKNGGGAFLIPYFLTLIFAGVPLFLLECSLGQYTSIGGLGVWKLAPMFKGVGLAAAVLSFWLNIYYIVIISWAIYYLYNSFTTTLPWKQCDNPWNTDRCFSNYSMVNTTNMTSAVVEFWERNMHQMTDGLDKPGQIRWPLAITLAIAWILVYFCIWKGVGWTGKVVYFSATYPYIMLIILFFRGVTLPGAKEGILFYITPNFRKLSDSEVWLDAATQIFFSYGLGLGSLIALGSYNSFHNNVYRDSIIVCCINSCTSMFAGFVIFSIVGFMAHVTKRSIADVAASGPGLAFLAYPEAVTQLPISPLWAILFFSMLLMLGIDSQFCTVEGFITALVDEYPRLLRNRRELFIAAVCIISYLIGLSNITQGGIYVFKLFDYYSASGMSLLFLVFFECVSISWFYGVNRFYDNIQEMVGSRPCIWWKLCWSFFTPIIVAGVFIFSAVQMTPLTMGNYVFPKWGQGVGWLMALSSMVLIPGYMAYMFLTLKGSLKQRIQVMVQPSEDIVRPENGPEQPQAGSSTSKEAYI

N#Cc1ccccc1CN1CCC(NC(=O)c2ccc(Cl)cc2Cl)CC1
IC50 ([1]; read-out: IC50): > 50 µM
IC50 ([2]; read-out: IC50): > 50 µM
IC50 ([3]; read-out: IC50): > 50 µM
IC50 ([4]; read-out: IC50): > 50 µM

O=C(NC1CCN(Cc2ccc(I)cc2)CC1)c1ccc(Cl)cc1Cl
IC50 ([1]; read-out: IC50): > 100 µM
IC50 ([2]; read-out: IC50): > 100 µM
IC50 ([3]; read-out: IC50): > 100 µM
IC50 ([4]; read-out: IC50): > 100 µM

O=C(NC1CCN(Cc2cccnc2)CC1)c1ccc(Cl)cc1Cl
IC50 ([1]; read-out: IC50): > 1000 µM
IC50 ([2]; read-out: IC50): > 1000 µM
IC50 ([3]; read-out: IC50): > 1000 µM
IC50 ([4]; read-out: IC50): > 1000 µM

CC(C)(C)OC(=O)CN1CCC(NC(=O)c2ccc(Cl)cc2Cl)CC1
IC50 ([1]; read-out: IC50): > 1000 µM
IC50 ([2]; read-out: IC50): > 1000 µM
IC50 ([3]; read-out: IC50): > 1000 µM
IC50 ([4]; read-out: IC50): > 1000 µM

O=C(NC1CCN(Cc2ccccc2)CC1)c1ccccc1
IC50 ([1]; read-out: IC50): > 1000 µM
IC50 ([2]; read-out: IC50): 290 µM
IC50 ([3]; read-out: IC50): > 1000 µM
IC50 ([4]; read-out: IC50): > 1000 µM

O=C(CN1CCC(NC(=O)c2ccc(Cl)cc2Cl)CC1)c1ccccc1
IC50 ([1]; read-out: IC50): > 100 µM
IC50 ([2]; read-out: IC50): > 100 µM
IC50 ([3]; read-out: IC50): > 100 µM
IC50 ([4]; read-out: IC50): > 100 µM

C#CCN1CCC(NC(=O)c2ccc(Cl)cc2Cl)CC1
IC50 ([1]; read-out: IC50): > 1000 µM
IC50 ([2]; read-out: IC50): > 1000 µM
IC50 ([3]; read-out: IC50): > 1000 µM
IC50 ([4]; read-out: IC50): > 1000 µM

O=C(NC1CCN(C/C=C/c2ccccc2)CC1)c1ccc(Cl)cc1Cl
IC50 ([1]; read-out: IC50): > 100 µM
IC50 ([2]; read-out: IC50): > 100 µM
IC50 ([3]; read-out: IC50): > 100 µM
IC50 ([4]; read-out: IC50): > 100 µM

O=C(NC1CCN(Cc2ccccc2[N+](=O)[O-])CC1)c1ccc(Cl)cc1Cl
IC50 ([1]; read-out: IC50): > 100 µM
IC50 ([2]; read-out: IC50): > 100 µM
IC50 ([3]; read-out: IC50): > 100 µM
IC50 ([4]; read-out: IC50): > 100 µM

CCN1CCC(NC(=O)c2ccc(Cl)cc2Cl)CC1
IC50 ([1]; read-out: IC50): > 1000 µM
IC50 ([2]; read-out: IC50): > 1000 µM
IC50 ([3]; read-out: IC50): > 1000 µM
IC50 ([4]; read-out: IC50): > 1000 µM

CC(C)C(=O)NC1CCN(Cc2ccccc2)CC1
IC50 ([1]; read-out: IC50): > 1000 µM
IC50 ([2]; read-out: IC50): > 1000 µM
IC50 ([3]; read-out: IC50): > 1000 µM
IC50 ([4]; read-out: IC50): > 1000 µM

N#Cc1ccc(CN2CCC(NC(=O)c3ccc(Cl)cc3Cl)CC2)cc1
IC50 ([1]; read-out: IC50): > 50 µM
IC50 ([2]; read-out: IC50): > 50 µM
IC50 ([3]; read-out: IC50): > 50 µM
IC50 ([4]; read-out: IC50): > 50 µM

CCCN1CCC(NC(=O)c2ccc(Cl)cc2Cl)CC1
IC50 ([1]; read-out: IC50): > 1000 µM
IC50 ([2]; read-out: IC50): > 1000 µM
IC50 ([3]; read-out: IC50): > 1000 µM
IC50 ([4]; read-out: IC50): > 1000 µM

COc1cccc(C(=O)NC2CCN(Cc3ccccc3)CC2)c1OC
IC50 ([1]; read-out: IC50): > 500 µM
IC50 ([2]; read-out: IC50): 91 µM
IC50 ([3]; read-out: IC50): > 500 µM
IC50 ([4]; read-out: IC50): > 500 µM

O=C(NC1CCN(Cc2ccccn2)CC1)c1ccc(Cl)cc1Cl
IC50 ([1]; read-out: IC50): > 1000 µM
IC50 ([2]; read-out: IC50): > 1000 µM
IC50 ([3]; read-out: IC50): > 1000 µM
IC50 ([4]; read-out: IC50): > 1000 µM

N#CCCCN1CCC(NC(=O)c2ccc(Cl)cc2Cl)CC1
IC50 ([1]; read-out: IC50): > 1000 µM
IC50 ([2]; read-out: IC50): > 1000 µM
IC50 ([3]; read-out: IC50): > 1000 µM
IC50 ([4]; read-out: IC50): > 1000 µM

O=C(NC1CCN(Cc2ccccc2)CC1)c1ccc(F)cc1
IC50 ([1]; read-out: IC50): > 300 µM
IC50 ([2]; read-out: IC50): 100 µM
IC50 ([3]; read-out: IC50): > 300 µM
IC50 ([4]; read-out: IC50): > 300 µM

O=C(NC1CCN(Cc2ccc([N+](=O)[O-])cc2)CC1)c1ccc(Cl)cc1Cl
IC50 ([1]; read-out: IC50): > 100 µM
IC50 ([2]; read-out: IC50): > 100 µM
IC50 ([3]; read-out: IC50): > 100 µM
IC50 ([4]; read-out: IC50): > 100 µM

O=C(O)CN1CCC(NC(=O)c2ccc(Cl)cc2Cl)CC1
IC50 ([1]; read-out: IC50): > 1000 µM
IC50 ([2]; read-out: IC50): > 1000 µM
IC50 ([3]; read-out: IC50): > 1000 µM
IC50 ([4]; read-out: IC50): > 1000 µM

COC(=O)c1ccc(CN2CCC(NC(=O)c3ccc(Cl)cc3Cl)CC2)cc1
IC50 ([1]; read-out: IC50): > 100 µM
IC50 ([2]; read-out: IC50): > 100 µM
IC50 ([3]; read-out: IC50): > 100 µM
IC50 ([4]; read-out: IC50): > 100 µM

CCOP(=O)(CCCN1CCC(NC(=O)c2ccc(Cl)cc2Cl)CC1)OCC
IC50 ([1]; read-out: IC50): > 1000 µM
IC50 ([2]; read-out: IC50): > 1000 µM
IC50 ([3]; read-out: IC50): > 1000 µM
IC50 ([4]; read-out: IC50): > 1000 µM

O=C(NC1CCN(Cc2ccccc2)CC1)c1cccc(C(F)(F)F)c1
IC50 ([1]; read-out: IC50): > 500 µM
IC50 ([2]; read-out: IC50): 170 µM
IC50 ([3]; read-out: IC50): > 500 µM
IC50 ([4]; read-out: IC50): > 500 µM

CCOc1ccccc1C(=O)NC1CCN(Cc2ccccc2)CC1
IC50 ([1]; read-out: IC50): > 500 µM
IC50 ([2]; read-out: IC50): 180 µM
IC50 ([3]; read-out: IC50): > 500 µM
IC50 ([4]; read-out: IC50): > 500 µM

O=C(NC1CCNCC1)c1ccc(Cl)cc1Cl
IC50 ([1]; read-out: IC50): > 1000 µM
IC50 ([2]; read-out: IC50): > 1000 µM
IC50 ([3]; read-out: IC50): > 1000 µM
IC50 ([4]; read-out: IC50): > 1000 µM

CN1CCC(NC(=O)c2ccc(Cl)cc2Cl)CC1
IC50 ([1]; read-out: IC50): > 1000 µM
IC50 ([2]; read-out: IC50): > 1000 µM
IC50 ([3]; read-out: IC50): > 1000 µM
IC50 ([4]; read-out: IC50): > 1000 µM

O=C(NC1CCN(Cc2ccccc2)CC1)c1ccc2c(c1)OCO2
IC50 [1]: > 100 µM
IC50 [2]: 42 µM
IC50 [3]: 63 µM
IC50 [4]: > 100 µM
